Assay results taken from ChEMBL document CHEMBL4184236, “Design, synthesis and biological evaluation of matrine derivatives as potential anticancer agents” (Bioorg Med Chem Lett, 2018).

What was measured:
SMMC-7721 [1] = experiment: Anticancer activity against human SMMC7721 cells assessed as reduction in cell viability incubated for 48 hrs MTT assay; assay type: functional, cell-based; conditions: SMMC-7721, 48 h
Outline: (§1)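 MTT assay on human hepatocarcinoma SMMC-7721, lung carcinoma A549 and nasopharyngeal carcinoma CNE2 cells, with matrine as comparator and cisplatin as positive control. IC50 is the concentration that lowers optical density of treated cells by 50% versus untreated cells, given as the mean ± SD of three experiments.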

A549 = experiment: Anticancer activity against human A549 cells assessed as reduction in cell viability incubated for 48 hrs MTT assay; assay type: functional, cell-based; conditions: A549, 48 h; outline: as §1
CNE-2 [2] = experiment: Anticancer activity against human CNE2 cells assessed as reduction in cell viability incubated for 48 hrs MTT assay; assay type: functional, cell-based; conditions: CNE-2, 48 h; outline: as §1
CNE-2 [3] = experiment: Induction of apoptosis in human CNE2 cells assessed as late apoptotic cells level at 5 uM incubated for 24 hrs by Annexin V-FITC/PI dual staining based flow cytometry (reference value: 1.37%); assay type: functional
Outline: (§2)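 CNE2 and SMMC-7721 cells were treated for 24 h at 0, 5, 10 or 30 µM, or at 0, 10, 20 or 50 µM depending on compound. Cells were stained with Annexin V-FITC/propidium iodide and quantified by flow cytometry. Apoptotic cells were counted as AV+/PI− (lower right) plus AV+/PI+ (upper right) quadrants.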

CNE-2 [4] = experiment: Induction of apoptosis in human CNE2 cells assessed as early apoptotic cells level at 10 uM incubated for 24 hrs by Annexin V-FITC/PI dual staining based flow cytometry (reference value: 3.56%); assay type: functional; outline: as §2
CNE-2 [5] = experiment: Induction of apoptosis in human CNE2 cells assessed as late apoptotic cells level at 10 uM incubated for 24 hrs by Annexin V-FITC/PI dual staining based flow cytometry (reference value: 1.37%); assay type: functional; outline: as §2
CNE-2 [6] = experiment: Induction of apoptosis in human CNE2 cells assessed as necrotic cells level at 10 uM incubated for 24 hrs by Annexin V-FITC/PI dual staining based flow cytometry (reference value: 3.43%); assay type: functional; outline: as §2
CNE-2 [7] = experiment: Induction of apoptosis in human CNE2 cells assessed as viable cells level at 30 uM incubated for 24 hrs by Annexin V-FITC/PI dual staining based flow cytometry (reference value: 91.6%); assay type: functional; outline: as §2
CNE-2 [8] = experiment: Induction of apoptosis in human CNE2 cells assessed as necrotic cells level at 30 uM incubated for 24 hrs by Annexin V-FITC/PI dual staining based flow cytometry (reference value: 3.43%); assay type: functional; outline: as §2
SMMC-7721 [9] = experiment: Induction of apoptosis in human SMMC7721 cells assessed as early apoptotic cells level at 5 uM incubated for 24 hrs by Annexin V-FITC/PI dual staining based flow cytometry (reference value: 1.36%); assay type: functional; outline: as §2
SMMC-7721 [10] = experiment: Induction of apoptosis in human SMMC7721 cells assessed as viable cells level at 10 uM incubated for 24 hrs by Annexin V-FITC/PI dual staining based flow cytometry (reference value: 95.3%); assay type: functional; outline: as §2
SMMC-7721 [11] = experiment: Induction of apoptosis in human SMMC7721 cells assessed as early apoptotic cells level at 10 uM incubated for 24 hrs by Annexin V-FITC/PI dual staining based flow cytometry (reference value: 1.36%); assay type: functional; outline: as §2
SMMC-7721 [12] = experiment: Induction of apoptosis in human SMMC7721 cells assessed as late apoptotic cells level at 10 uM incubated for 24 hrs by Annexin V-FITC/PI dual staining based flow cytometry (reference value: 0.88%); assay type: functional; outline: as §2
SMMC-7721 [13] = experiment: Induction of apoptosis in human SMMC7721 cells assessed as late apoptotic cells level at 30 uM incubated for 24 hrs by Annexin V-FITC/PI dual staining based flow cytometry (reference value: 0.88%); assay type: functional; outline: as §2
SMMC-7721 [14] = experiment: Induction of apoptosis in human SMMC7721 cells assessed as necrotic cells level at 30 uM incubated for 24 hrs by Annexin V-FITC/PI dual staining based flow cytometry (reference value: 2.47%); assay type: functional; outline: as §2
CNE-2 [15] = experiment: Induction of apoptosis in human CNE2 cells incubated for 24 hrs by Annexin V-FITC/PI dual staining based flow cytometry; assay type: functional, cell-based; outline: as §2
CNE-2 [16] = experiment: Induction of cell cycle arrest in human CNE2 cells assessed as accumulation at subG1 phase at 5 uM incubated for 24 hrs by propidium iodide staining based flow cytometry (reference value: 0.55%); assay type: functional
CNE-2 [17] = experiment: Induction of cell cycle arrest in human CNE2 cells assessed as accumulation at G0-G1 phase at 5 uM incubated for 24 hrs by propidium iodide staining based flow cytometry (reference value: 69.3%); assay type: functional
CNE-2 [18] = experiment: Induction of cell cycle arrest in human CNE2 cells assessed as accumulation at G0-G1 phase at 10 uM incubated for 24 hrs by propidium iodide staining based flow cytometry (reference value: 69.3%); assay type: functional
CNE-2 [19] = experiment: Induction of cell cycle arrest in human CNE2 cells assessed as accumulation at S phase at 10 uM incubated for 24 hrs by propidium iodide staining based flow cytometry (reference value: 10.3%); assay type: functional
CNE-2 [20] = experiment: Induction of cell cycle arrest in human CNE2 cells assessed as accumulation at S phase at 30 uM incubated for 24 hrs by propidium iodide staining based flow cytometry (reference value: 10.3%); assay type: functional
SMMC-7721 [21] = experiment: Induction of cell cycle arrest in human SMMC7721 cells assessed as accumulation at subG1 phase at 5 uM incubated for 24 hrs by propidium iodide staining based flow cytometry (reference value: 0.33%); assay type: functional
SMMC-7721 [22] = experiment: Induction of cell cycle arrest in human SMMC7721 cells assessed as accumulation at G0-G1 phase at 5 uM incubated for 24 hrs by propidium iodide staining based flow cytometry (reference value: 64.1%); assay type: functional
SMMC-7721 [23] = experiment: Induction of cell cycle arrest in human SMMC7721 cells assessed as accumulation at S phase at 5 uM incubated for 24 hrs by propidium iodide staining based flow cytometry (reference value: 17.2%); assay type: functional
SMMC-7721 [24] = experiment: Induction of cell cycle arrest in human SMMC7721 cells assessed as accumulation at G2/M phase at 5 uM incubated for 24 hrs by propidium iodide staining based flow cytometry (reference value: 18.4%); assay type: functional
SMMC-7721 [25] = experiment: Induction of cell cycle arrest in human SMMC7721 cells assessed as accumulation at subG1 phase at 10 uM incubated for 24 hrs by propidium iodide staining based flow cytometry (reference value: 0.33%); assay type: functional
SMMC-7721 [26] = experiment: Induction of cell cycle arrest in human SMMC7721 cells assessed as accumulation at S phase at 10 uM incubated for 24 hrs by propidium iodide staining based flow cytometry (reference value: 17.2%); assay type: functional
SMMC-7721 [27] = experiment: Induction of cell cycle arrest in human SMMC7721 cells assessed as accumulation at G2/M phase at 10 uM incubated for 24 hrs by propidium iodide staining based flow cytometry (reference value: 18.4%); assay type: functional
SMMC-7721 [28] = experiment: Induction of cell cycle arrest in human SMMC7721 cells assessed as accumulation at subG1 phase at 30 uM incubated for 24 hrs by propidium iodide staining based flow cytometry (reference value: 0.33%); assay type: functional
SMMC-7721 [29] = experiment: Induction of cell cycle arrest in human SMMC7721 cells assessed as accumulation at G2/M phase at 30 uM incubated for 24 hrs by propidium iodide staining based flow cytometry (reference value: 18.4%); assay type: functional
SMMC-7721 [30] = experiment: Induction of cell cycle arrest in human SMMC7721 cells assessed as accumulation at G2/M phase incubated for 24 hrs by propidium iodide staining based flow cytometry; assay type: functional

Question: Which results are given for `COc1cc(Cn2cccc2/C=C2\CC[C@@H]3[C@H]4CCCN5CCC[C@@H](CN3C2=O)[C@@H]45)cc(OC)c1`?
Answer: IC50 (SMMC-7721 [1]): 4.65 µM; IC50 (A549): 8.05 µM; IC50 (CNE-2 [2]): 3.55 µM; Activity (CNE-2 [3]): 3.17%; Activity (CNE-2 [4]): 25.1%; Activity (CNE-2 [5]): 8.94%; Activity (CNE-2 [6]): 5.22%; Activity (CNE-2 [7]): 43%; Activity (CNE-2 [8]): 6.5%; Activity (SMMC-7721 [9]): 13.8%; Activity (SMMC-7721 [10]): 32.8%; Activity (SMMC-7721 [11]): 42%; Activity (SMMC-7721 [12]): 18.5%; Activity (SMMC-7721 [13]): 17%; Activity (SMMC-7721 [14]): 3.67%; Activity (CNE-2 [15]): Dose-dependent effect; Activity (CNE-2 [16]): 5.06%; Activity (CNE-2 [17]): 55.2%; Activity (CNE-2 [18]): 3.93%; Activity (CNE-2 [19]): 2.43%; Activity (CNE-2 [20]): 4.8%; Activity (SMMC-7721 [21]): 4.95%; Activity (SMMC-7721 [22]): 63%; Activity (SMMC-7721 [23]): 7.92%; Activity (SMMC-7721 [24]): 24.1%; Activity (SMMC-7721 [25]): 6.61%; Activity (SMMC-7721 [26]): 8.92%; Activity (SMMC-7721 [27]): 78.9%; Activity (SMMC-7721 [28]): 3.08%; Activity (SMMC-7721 [29]): 79.1%; Activity (SMMC-7721 [30]): Dose-dependent effect
